For one test, the species on record is Gallus gallus. Put plainly: Relative percent binding to cellular retinoic acid binding protein (CRABP) in chick embryo skin. Put shortly:
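Competition of unlabeled retinoid with [3H]retinoic acid for binding to CRABP from chick embryo skin. Inhibition caused by a 100-fold molar excess of unlabeled retinoic acid defined as 100%.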

In the next test the test system is F9. Kind of test: Ability to induce differentiation of mouse F9 embryonal carcinoma cells. The test is classed as functional. As to conditions: read-out: ED50 (the source's name). In short, it runs like this:
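Mouse F9 embryonal carcinoma cells grown at 1 × 10^5 cells/mL for 4 days with or without retinoid at 10^-7 to 10^-11 M. Harvest fluid mixed with 0.13 μM plasminogen, 0.3 mM H-D-Val-Leu-Lys-p-NA, 0.1% Tween 80 and fibrinogen fragments in Tris·HCl pH 7.5. Incubated 4 h at 25 °C, p-nitroaniline read at 405 nm. Triplicate mean absorbances plotted semilog against molarity; ED50 taken at midpoint between maximal and minimal absorbance.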

RA and EC50 data for nine compounds are collected here from ChEMBL document CHEMBL1124126, “Terminal bifunctional retinoids. Synthesis and evaluations related to cancer chemopreventive activity” (1988).

Turning to `CCOC(=O)C(C(=O)OCC)=C(C)/C=C/C=C(C)/C=C/C1=C(C)CCCC1(C)C`, the RA in the test filed under Gallus gallus came out at 0%. Moreover, the EC50 with F9 was 4.5 nM.
With `CC(/C=C/C=C(C)/C=C/C1=C(C)CCCC1(C)C)=C(C(=O)O)C(=O)O`, the RA in the test listed under Gallus gallus was 65%. Also, in the test with F9, the EC50 came out at 0.5 nM.
The compound `CCOC(=O)/C(C(=O)O)=C(C)/C=C/C=C(C)/C=C/C1=C(C)CCCC1(C)C` registered an RA in the test listed under Gallus gallus of 90%. The EC50 with F9 came to 1 nM.
On to `CC1=C(/C=C/C(C)=C/C=C/C(C)=C\C(=O)O)C(C)(C)CCC1` [ISOTRETINOIN], for which, in the test listed under Gallus gallus, the RA stood at 100%. In addition, the EC50 in the test on F9 is 0.3 nM.
Turning to `CCNC(=O)\C(C(=O)O)=C(C)/C=C/C=C(C)/C=C/C1=C(C)CCCC1(C)C`, in the test filed under Gallus gallus, the RA is 55%. The EC50 in the test on F9 stood at 0.6 nM.
Compound `CCNC(=O)/C(C(=O)O)=C(C)/C=C/C=C(C)/C=C/C1=C(C)CCCC1(C)C` displayed an RA in the test listed under Gallus gallus of 55%. For the same compound, the EC50 in the test with F9 was determined as 0.5 nM.
`CCNC(=O)\C(C(=O)OCC)=C(C)/C=C/C=C(C)/C=C/C1=C(C)CCCC1(C)C` yielded an RA in the test listed under Gallus gallus of 0%. Besides, the EC50 with F9 amounted to 6 nM.
In the test listed under Gallus gallus, `CCNC(=O)/C(C(=O)OCC)=C(C)/C=C/C=C(C)/C=C/C1=C(C)CCCC1(C)C` returned an RA of 0%. For the same compound, in the test on F9, the EC50 amounted to 6 nM.
The corresponding values for `CC1=C(/C=C/C(C)=C/C=C/C(C)=C/C(=O)O)C(C)(C)CCC1` [TRETINOIN] are 100% and 0.1 nM.
